The results in this text go back to ChEMBL document CHEMBL1133727, “Structure-activity relationships in a series of bisquaternary bisphthalimidine derivatives modulating the muscarinic M(2)-receptor allosterically” (J Med Chem, 2000).

As a reminder, the logP is a log measure of how a compound divides between an organic and an aqueous phase. High values mean higher lipophilicity, low ones lower lipophilicity.

Data set [1] deals with T1, Muscarinic acetylcholine receptor M2 (Sus scrofa, UniProt P06199).
T1 sequence (P06199 whole entry): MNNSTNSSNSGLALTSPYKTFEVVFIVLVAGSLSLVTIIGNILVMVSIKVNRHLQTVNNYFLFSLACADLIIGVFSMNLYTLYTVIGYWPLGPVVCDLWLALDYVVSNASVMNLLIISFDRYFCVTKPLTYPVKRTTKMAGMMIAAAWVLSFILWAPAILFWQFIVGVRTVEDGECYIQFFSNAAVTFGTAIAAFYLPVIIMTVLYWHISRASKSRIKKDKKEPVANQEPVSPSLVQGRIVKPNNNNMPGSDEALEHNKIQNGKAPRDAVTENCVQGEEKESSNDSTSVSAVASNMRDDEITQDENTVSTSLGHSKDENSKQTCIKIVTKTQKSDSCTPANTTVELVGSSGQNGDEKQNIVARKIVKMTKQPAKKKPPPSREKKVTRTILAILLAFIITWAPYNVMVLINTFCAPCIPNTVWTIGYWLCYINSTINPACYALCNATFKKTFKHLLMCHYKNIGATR
As to the kind of experiment: Inhibition of [3H]- N-methyl-scopolamine ([3H]NMS) dissociation from porcine cardiac M2-receptors. To be noted: read-out: Log 1/EC50 (converted). In short, it runs like this:
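Porcine heart ventricular myocardium homogenate, stored at −80 °C. Membranes preincubated 30 min with [3H]NMS in 3 mM MgHPO4, 50 mM Tris, pH 7.3, 37 °C. Dissociation started with 1 µM atropine, with or without test compound. Bound ligand collected by filtration and counted by liquid scintillation. Monoexponential fit gave apparent k−1; EC50 for k−1 reduced to 50% of control, from four-parameter logistic fit.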

Data set [2] is described as follows: Partition coefficient (logP). Type of data set: physicochemical. To be noted: octanol/water.

On to `C[N+](C)(CCCCCC[N+](C)(C)CCCN1C(=O)c2ccccc2C1c1ccccc1)CCCN1C(=O)c2ccccc2C1c1ccccc1` (centres undefined), for which, in data set [1], the EC50 was 794 nM. The compound also gave a logP in data set [2] of 3.4.

For `CC(C)SC1c2ccccc2C(=O)N1CCC[N+](C)(C)CCCCCC[N+](C)(C)CCCN1C(=O)c2ccccc2C1SC(C)C` (centres undefined), in data set [1], the EC50 was 1260 nM. Also, the lipophilicity (logP) in data set [2] amounted to 2.92.

For `C[N+](C)(CCCCCC[N+](C)(C)CCCN1C(=O)c2ccccc2/C1=C\c1ccccc1)CCCN1C(=O)c2ccccc2/C1=C\c1ccccc1`, the EC50 in data set [1] was 70.8 nM. The logP in data set [2] turned out to be 2.96.

For `C[N+](C)(CCCCCC[N+](C)(C)CCCN1C(=O)c2ccccc2C1=O)CCCN1C(=O)c2ccccc2C1=O`, the EC50 in data set [1] is 1410 nM. The same compound gave a logP in data set [2] of 1.46.

Consider `CCOC1c2ccccc2C(=O)N1CCC[N+](C)(C)CCCCCC[N+](C)(C)CCCN1C(=O)c2ccccc2C1OCC` (centres undefined), for which the EC50 in data set [1] is 2290 nM. The same compound came in with a logP in data set [2] of 2.07.

As to `CC(C)OC1c2ccccc2C(=O)N1CCC[N+](C)(C)CCCCCC[N+](C)(C)CCCN1C(=O)c2ccccc2C1OC(C)C` (centres undefined), in data set [1], the EC50 was 1580 nM. This compound returned a logP in data set [2] of 2.48.

With `C[N+](C)(CCCCCC[N+](C)(C)CCCN1Cc2ccccc2C1=O)CCCN1Cc2ccccc2C1=O`, the EC50 in data set [1] was 2000 nM. Besides, the logP in data set [2] was 1.55.

As to `C[N+](C)(CCCCCC[N+](C)(C)CCCN1C(=O)c2ccccc2C1O)CCCN1C(=O)c2ccccc2C1O` (centres undefined), in data set [1], the EC50 is 6030 nM. The logP in data set [2] came to 1.45.

In the case of `C[N+](C)(CCCCCC[N+](C)(C)CCCN1C(=O)c2ccccc2/C1=C\c1ccccc1)CCCN1C(=O)c2ccccc2/C1=C/c1ccccc1`, in data set [1], the EC50 is 66.1 nM. In data set [2], this compound yielded a log partition coefficient (logP) of 2.96.

For `COC1c2ccccc2C(=O)N1CCC[N+](C)(C)CCCCCC[N+](C)(C)CCCN1C(=O)c2ccccc2C1OC` (centres undefined), in data set [1], the EC50 is 6760 nM. For the same compound, in data set [2], the lipophilicity (logP) is 1.72.

Take `C[N+](C)(CCCCCC[N+](C)(C)CCCN1C(=O)c2ccccc2/C1=C/c1ccccc1)CCCN1C(=O)c2ccccc2/C1=C/c1ccccc1`: the EC50 in data set [1] is 85.1 nM. In data set [2], this compound gave a logP of 2.96.

As to `C[N+](C)(CCCCCC[N+](C)(C)CCCN1C(=O)c2ccccc2C1Cc1ccccc1)CCCN1C(=O)c2ccccc2C1Cc1ccccc1` (centres undefined), in data set [1], the EC50 is 1000 nM. In data set [2], this compound registered a logP of 3.65.
